Here are results for 16 molecules from ChEMBL document CHEMBL2407050, “Wilsonols A-L, megastigmane sesquiterpenoids from the leaves of Cinnamomum wilsonii” (J Nat Prod, 2013).

Calls of active or inactive are those of the source. Unless noted, the calls are words filed in the database; no cut-off is given here.

Series [1] has as its system MCF7. Put plainly: Cytotoxicity against human MCF7 cells after 48 hrs by MTS assay. The class given is functional, cell-based. As to conditions: MCF7, 48 h. Put shortly: (§1)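 Cells grown in DMEM or RPMI-1640 with 10% FBS at 37 °C under 5% CO₂. Adherent cells plated 12 h before dosing; suspension cells plated at dosing, initial density 1 × 10⁵ cells/mL. MTS (5 mg/mL stock) added for 4 h at 37 °C, then SDS lysis and OD at 595 nm. IC50 by Reed–Muench.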
(In general: Tetrazolium dyes change colour on reduction, which living cells bring about.)

Series [2] relates to SW480. Put plainly: Cytotoxicity against human SW480 cells after 48 hrs by MTS assay. The class given is functional, cell-based. As to conditions: SW480, 48 h. Put shortly: as §1
Series [3] has as its system A549. Put plainly: Cytotoxicity against human A549 cells after 48 hrs by MTS assay. The class given is functional, cell-based. As to conditions: A549, 48 h. In outline: as §1
Series [4] relates to SMMC-7721. Kind of series: Cytotoxicity against human SMMC7721 cells after 48 hrs by MTS assay. It is filed as functional, cell-based. As to conditions: SMMC-7721, 48 h. Put shortly:
as §1

Series [5] relates to HL-60. Put plainly: Cytotoxicity against human HL60 cells after 48 hrs by MTS assay. The class given is functional, cell-based. To be noted: HL-60, 48 h. In outline: as §1
Series [6] can be described thus: Cytotoxicity against mouse T lymphocytes after 48 hrs by CCK-8 assay. To be noted: t-cell. In outline: (§2)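 Splenocyte toxicity run without ConA or LPS at 5 × 10⁶ cells/200 μL/well. Cultured 48 h at 37 °C, 5% CO₂ with CCK-8 during the final 4 h; A450 read against a 600 nm reference. Viability (%) = compound OD450 / […] OD450 × 100.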
Series [7] in a line: Cytotoxicity against mouse B lymphocytes after 48 hrs by CCK-8 assay. To be noted: b-cell. Put shortly:
as §2

For series [8], the system named is T-cell. Kind of series: Inhibition of ConA-induced mouse T lymphocytes proliferation after 48 hrs by CCK-8 assay. It is filed as functional. In outline: (§3)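 Murine splenocytes, 2.5 × 10⁶ per well, co-treated with compounds at various concentrations plus ConA (5 μg/mL, T-cell stimulus) or LPS (B-cell stimulus). Cultured 48 h at 37 °C, 5% CO₂; CCK-8 added for the last 4 h, A450 read against a 600 nm reference. Triplicate means; change expressed relative to the stimulated positive control. >10% inhibition counted as active.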

The test system of series [9] is B-cell. Kind of series: Inhibition of LPS-induced mouse B lymphocytes proliferation after 48 hrs by CCK-8 assay. The class given is functional. Put shortly: as §3
Series [10] concerns MCF7. Kind of series: Selectivity index, ratio of IC50 for human BEAS2B cells to IC50 for human MCF7 cells. The class given is functional. In outline:
(§4)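 Ratio of the Beas-2B IC50 to the IC50 for each cancer line. Both IC50s come from the 48 h MTS viability assay with Reed–Muench calculation.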

Series [11] can be described thus: Selectivity index, ratio of IC50 for human BEAS2B cells to IC50 for human SW480 cells. The class given is functional. In outline: as §4
The nature of series [12]: Selectivity index, ratio of IC50 for human BEAS2B cells to IC50 for human HL60 cells. The class given is functional. In outline: as §4
Series [13] deals with SMMC-7721. Put plainly: Selectivity index, ratio of IC50 for human BEAS2B cells to IC50 for human SMMC7721 cells. It is filed as functional. In outline:
as §4

Series [14] deals with A549. Put plainly: Selectivity index, ratio of IC50 for human BEAS2B cells to IC50 for human A549 cells. It is filed as functional. Put shortly: as §4
Series [15] in a line: Cytotoxicity against human BEAS2B cells after 48 hrs by MTS assay. The class given is cell-based. As to conditions: beas-2b. In outline: as §1

Usually IC50 stands for the midpoint of a concentration-inhibition curve. A higher IC50 goes with lower potency. In the case of `C[C@@H](O)/C=C/[C@H]1C(CO)=CC(=O)CC1(C)C`, the IC50 in series [1], in series [2], in series [3], in series [4] and in series [5] was over 10 µM in each case.
As for `COC(=O)/C=C(C)\C=C\[C@@]1(O)C(C)=CC(=O)CC1(C)C`, the Activity entry in series [6] and in series [7] was “Non-toxic” each time. Moreover, the inhibition entry in series [8] and in series [9] was “inactive” throughout. Further, the IC50 in series [1], in series [2], in series [3], in series [4] and in [5] was over 10 µM throughout.
In the case of `C[C@@H](O)/C=C/[C@@]1(O)C(C)(C)C[C@H](O)[C@@H](O)[C@@]1(C)O` [WILSONOL H], the IC50 in [1], in [2], in series [3], in series [4] and in [5] was over 10 µM each time.
In the case of `CC1=C(CC[C@@H](C)O)C(C)(C)C[C@H](O)[C@@H]1O`, the Activity entry in [6] and in series [7] was “Non-toxic” throughout. Besides, the inhibition result in [9] was “Active”. Moreover, the 50% inhibitory concentration (IC50) in series [1], in series [2], in series [3], in [4] and in series [5] was over 10 µM throughout.
Take `CC1=C(CC[C@H](C)O)C(C)(C)C[C@H](O[C@@H]2O[C@H](CO)[C@@H](O)[C@H](O)[C@H]2O)C1`: the Activity entry in series [6], in series [7] and in series [15] was “Non-toxic” each time. Also, the “Ratio IC50” value in series [10], in series [11], in [12], in [13] and in series [14] was over 16 in each case. Besides, the IC50 stood at 3.4 µM in series [1]; 12 µM in [2]; 2.5 µM in [3]; 3.1 µM in series [4]; 5 µM in series [5].
For the molecule `CC(=O)/C=C/[C@@]1(O)[C@H](C)[C@H](O[C@@H]2O[C@H](CO)[C@@H](O)[C@H](O)[C@H]2O)[C@@H](O)CC1(C)C`, the Activity result in series [6] and in series [7] was “Non-toxic” throughout. In addition, the IC50 in series [1], in series [2], in series [3], in [4] and in series [5] was over 10 µM throughout.
Take `C[C@@H]1C[C@H](O)CC(C)(C)[C@]1(O)CC[C@@H](C)O` [WILSONOL F]: the Activity entry in series [6] and in series [7] was “Non-toxic” in each case. The IC50 in series [1], in [2], in series [3], in [4] and in series [5] was over 10 µM throughout.
On to `CC(=O)/C=C/[C@@]1(O)[C@H](C)[C@H](O)[C@@H](O)CC1(C)C` [WILSONOL C], for which the Activity entry in [6] and in series [7] was “Non-toxic” throughout. The IC50 in series [1], in series [2], in series [3], in series [4] and in series [5] was over 10 µM in each case.
As for `C[C@@H]1[C@H](O)[C@@H](O)CC(C)(C)[C@H]1/C=C/[C@H](C)O`, the Activity entry in series [6] and in [7] was “Non-toxic” in each case. Further, the IC50 in series [1], in [2], in [3], in series [4] and in [5] was over 10 µM in each case.
Take `C[C@H](O)CCC1=C(CO)C[C@@H](O)CC1(C)C`: the Activity entry in [6] and in [7] was “Non-toxic” each time. For the same molecule, the inhibition entry in series [8] and in series [9] was “Active” in each case. The IC50 in [1], in series [2], in series [3], in [4] and in series [5] was over 10 µM each time.
Consider `C[C@@H](O)/C=C/[C@@]1(O)[C@@H](C)C[C@H](O)CC1(C)C`, for which the Activity result in [6] and in [7] was “Non-toxic” throughout. Further, the inhibition result in [8] and in series [9] was “Active” in each case. Moreover, the IC50 in series [1], in series [2], in [3], in [4] and in series [5] was over 10 µM in each case.
As for `C[C@@H]1[C@H](O)[C@@H](O)CC(C)(C)[C@@]1(O)/C=C/[C@@H](C)O` [WILSONOL B], the Activity entry in series [6] and in series [7] was “Non-toxic” each time. The inhibition entry in series [8] is “Active”. Further, the half-maximal inhibitory concentration (IC50) in series [1], in series [2], in series [3], in series [4] and in series [5] was over 10 µM each time.
As to `CC(O)/C=C/[C@H]1[C@H](C)[C@H](O)[C@@H](O)CC1(C)C` (mixture of isomers) [WILSONOL E], the IC50 in series [1], in series [2], in series [3], in series [4] and in series [5] was over 10 µM throughout.
As for `C[C@H](O)/C=C/[C@@]1(O)[C@H](C)[C@H](O)[C@@H](O)CC1(C)C` [WILSONOL A], the Activity entry in series [6] and in series [7] was “Non-toxic” throughout. Further, the inhibition result in series [8] was “Active”. In addition, the IC50 in series [1], in series [2], in series [3], in series [4] and in series [5] was over 10 µM each time.
For the molecule `C[C@@H](O)/C=C/[C@H]1[C@H](CO)C[C@H](O)CC1(C)C`, the Activity result in series [6] and in series [7] was “Non-toxic” each time. The IC50 in series [1], in series [2], in [3], in series [4] and in [5] was over 10 µM throughout.
Take `C[C@@H](O)/C=C/[C@@H]1C(C)(C)[C@H](O)C[C@@H](O)[C@]1(C)O`: the IC50 in series [1], in series [2], in series [3], in series [4] and in series [5] was over 10 µM throughout.
